pIC50: −log10 of the molar value. Converted amounts (≈) assume the structure as drawn. The source made the active and inactive calls.
How the values were obtained:
[1] = Growth inhibition of mouse BNL-CL2 cells after 48 hrs by MTT assay; type: functional, cell-based; settings: BNL CL.2, 48 h
Summary of the method: (§1)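 MTT cell proliferation assay. IC50 (µM) was defined as the concentration giving 50% inhibition of cell growth.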

NCI-H1299 [2] = assay: Cell cycle arrest in human NCI-H1299 cells assessed as accumulation of cells at G0/G1 phase at IC50 concentration after 24 hrs by flow cytometry (reference value: 56%); type: functional
NCI-H1299 [3] = assay: Cell cycle arrest in human NCI-H1299 cells assessed as accumulation of cells at G2/M phase at IC50 concentration after 24 hrs by flow cytometry (reference value: 18%); type: functional
[4] = target: Dual specificity mitogen-activated protein kinase kinase 1 (Homo sapiens) (UniProt Q02750); assay: Inhibition of human MEK1 assessed as enzyme activity at 10 uM
NCI-H460 = assay: Induction of apoptosis in p53+, pRb+ human NCI-H460 cells assessed as fragmented nuclei/distrupted cell membrane after 24 hrs by DAPI staining-based flow cytometry; type: functional
[5] = target: Cyclin-dependent kinase 5/CDK5 activator 1 (Homo sapiens) (UniProt Q00535+Q15078); assay: Inhibition of human CDK5/p35 assessed as enzyme activity at 10 uM; type: protein-complex assay
NCI-H358 [6] = assay: Cell cycle arrest in human NCI-H358 cells assessed as accumulation of cells at S phase at IC50 concentration after 12 hrs by flow cytometry in presence of nocodazole for 18 hrs (reference value: 10%); type: functional
[7] = Cell cycle arrest in mouse BNL-CL2 cells assessed as accumulation of cells at G0/G1 phase at IC50 concentration after 48 hrs by flow cytometry (reference value: 57%); type: functional
Summary of the method: (§2)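 Normal (BNL CL2) and SV40 large T-antigen transformed (BNL SV A.8) mouse embryonic hepatic cells were treated at IC50 or IC70 concentration for 48 h. Analysis was by FACS, with apoptosis taken as % cells in the sub-G1 peak. Untreated cells served as control.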

[8] = Antitumor activity against human HCT116 cells xenografted in SCID mouse assessed as inhibition of tumor growth at 100 mg/kg, ip relative to untreated control; type: functional; settings: HCT-116, ip, route intraperitoneal
Summary of the method: (§3)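 SCID male mice, 18-25 g, 6-8 weeks old, received 6.6 × 10^6 HCT-116 cells subcutaneously on the dorsal side. Randomized into groups of 7 at 4-6 mm tumors (about 5 days), then dosed intraperitoneally for 9 consecutive days. Tumor size recorded every 2-5 days, weight = L×W²×0.5; %GI = 100 − %T/C. Body weight taken daily relative to start; Student t-test.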

Homo sapiens = species: Homo sapiens; assay: Selectivity ratio of IC50 for human CDK2/cyclin A to IC50 for human CDK4/cyclin D1
Tubulin (Homo sapiens) [9] = target: T1, Tubulin (Homo sapiens) (UniProt P68371+Q9H4B7+P0DPH7+P68366+Q13509+Q71U36+P04350+Q3ZCM7+P07437+P68363+Q9BQE3+Q6PEY2+Q13885+Q9BVA1+Q9BUF5); assay: Inhibition of tubulin polymerization in p53+, pRb+ human A549 cells assessed as paclitaxel-mediated polymerization treated followed by compound treatment measured after 30 mins by Western blot analysis; type: cell-based
CYP2D6 = CYP2D6 (Homo sapiens, UniProt P10635); assay: Inhibition of human recombinant CYP2D6 at 10 uM; type: ADME
[10] = Cell cycle arrest in mouse BNL-CL2 cells assessed as accumulation of cells at subG1 phase at IC50 concentration after 48 hrs by flow cytometry (reference value: 0%); type: functional; summary of the method: as §2
Mus musculus = assay: Toxicity in human HCT116 cells xenografted in SCID mouse assessed as change in body weight at 100 mg/kg, ip relative to untreated control; type: organism-based, HCT-116; parameters: dose 100 mg/kg, route intraperitoneal; settings: in vivo; summary of the method: as §3
A549 [11] = assay: Reduction cyclin B1 level in p53+, pRb+ human A549 cells at IC50 concentration after 24 hrs by Western blot analysis
[12] = Anticancer activity against p53 null, pRb+ human Calu1 cells assessed as reduction in colony formation efficiency at 3 uM after 24 hrs by visual count/crystal violet staining method; type: functional; settings: Calu-1, 24 h
Summary of the method: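 Long-term survival assay. A549 and Calu-1 cells treated with a range of concentrations, colonies counted, efficiency expressed as percent of colonies versus untreated cultures. Means and standard deviations of three independent experiments.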

[13] = Cell cycle arrest in mouse BNL-SVA.8 cells assessed as accumulation of cells at subG1 phase at IC70 concentration after 48 hrs by flow cytometry; type: functional; summary of the method: as §2
[14] = Cell cycle arrest in mouse BNL-CL2 cells assessed as accumulation of cells at S phase at IC50 concentration after 48 hrs by flow cytometry (reference value: 15%); type: functional; summary of the method: as §2
[15] = target: Mitogen-activated protein kinase 1 (Homo sapiens) (UniProt P28482); assay: Inhibition of human MAPK1 assessed as enzyme activity at 10 uM
[16] = Solubility in simulated intestinal fluid; type: ADME
LS174T = assay: Reduction Cdk1 level in p53+, pRb+ human LS 174T cells at IC50 concentration after 24 hrs by Western blot analysis
[17] = Solubility in water; type: physicochemical
NCI-H1299 [18] = assay: Induction of apoptosis in p53 null, pRb+ human NCI-H1299 cells assessed as fragmented nuclei/distrupted cell membrane after 24 hrs by DAPI staining-based flow cytometry
CYP2C19 = CYP2C19 (Homo sapiens, UniProt P33261); assay: Inhibition of human recombinant CYP2C19 at 10 uM; type: ADME
NCI-H1299 [19] = assay: Growth inhibition of p53 null, pRb+ human NCI-H1299 cells after 48 hrs by MTT assay; type: functional, cell-based; settings: NCI-H1299, 48 h; summary of the method: as §1
NCI-H358 [20] = assay: Cell cycle arrest in human NCI-H358 cells assessed as accumulation of cells at G2/M phase at IC50 concentration after 12 hrs by flow cytometry in presence of nocodazole for 18 hrs (reference value: 42%); type: functional
[21] = AUC (0 to infinity) in BALB/c mouse at 1 mg/kg, iv; type: ADME, organism-based; parameters: time infinity, dose 1 mg/kg, route intravenous; settings: plasma
Summary of the method: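 BALB/c mice given a single dose of 1.0 mg/kg IV or 10 mg/kg orally; plasma concentration followed over time and pharmacokinetic parameters derived from the time-concentration profile.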

NCI-H358 [22] = assay: Growth inhibition of p53 null, pRb null human NCI-H358 cells after 48 hrs by MTT assay; type: functional, cell-based; settings: NCI-H358, 48 h; summary of the method: as §1
Tubulin (Homo sapiens) [23] = target: T1, Tubulin (Homo sapiens); assay: Inhibition of tubulin polymerization in p53+, pRb+ human A549 cells assessed as paclitaxel-mediated polymerization treated simultaneously measured after 30 mins by Western blot analysis; type: cell-based
NCI-H358 [24] = assay: Cell cycle arrest in human NCI-H358 cells assessed as accumulation of cells at S phase at IC50 concentration after 18 hrs by flow cytometry in presence of […] uM hydroxyurea for 18 hrs (reference value: 12%); type: functional
A549 [25] = assay: Induction of apoptosis in p53+, pRb+ human A549 cells assessed as fragmented nuclei/distrupted cell membrane at 1 to 10 uM by DAPI staining-based flow cytometry; type: functional; settings: TDE = time-dependent effect

Chain of CYP2D6 (P10635 whole entry): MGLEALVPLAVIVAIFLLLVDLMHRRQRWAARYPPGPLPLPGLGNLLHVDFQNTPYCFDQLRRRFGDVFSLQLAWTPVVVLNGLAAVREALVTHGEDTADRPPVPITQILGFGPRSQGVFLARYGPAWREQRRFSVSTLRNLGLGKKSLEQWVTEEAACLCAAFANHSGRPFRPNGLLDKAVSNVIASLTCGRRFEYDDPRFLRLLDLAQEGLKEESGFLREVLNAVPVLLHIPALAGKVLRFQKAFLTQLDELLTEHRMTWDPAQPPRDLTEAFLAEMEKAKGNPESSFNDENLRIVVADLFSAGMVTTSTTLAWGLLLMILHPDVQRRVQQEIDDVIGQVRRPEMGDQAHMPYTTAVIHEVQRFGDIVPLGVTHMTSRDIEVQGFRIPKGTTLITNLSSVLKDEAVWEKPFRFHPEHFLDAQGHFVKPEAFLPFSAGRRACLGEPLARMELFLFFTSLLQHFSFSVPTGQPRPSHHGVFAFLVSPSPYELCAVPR
Chain of CYP2C19 (P33261 whole entry): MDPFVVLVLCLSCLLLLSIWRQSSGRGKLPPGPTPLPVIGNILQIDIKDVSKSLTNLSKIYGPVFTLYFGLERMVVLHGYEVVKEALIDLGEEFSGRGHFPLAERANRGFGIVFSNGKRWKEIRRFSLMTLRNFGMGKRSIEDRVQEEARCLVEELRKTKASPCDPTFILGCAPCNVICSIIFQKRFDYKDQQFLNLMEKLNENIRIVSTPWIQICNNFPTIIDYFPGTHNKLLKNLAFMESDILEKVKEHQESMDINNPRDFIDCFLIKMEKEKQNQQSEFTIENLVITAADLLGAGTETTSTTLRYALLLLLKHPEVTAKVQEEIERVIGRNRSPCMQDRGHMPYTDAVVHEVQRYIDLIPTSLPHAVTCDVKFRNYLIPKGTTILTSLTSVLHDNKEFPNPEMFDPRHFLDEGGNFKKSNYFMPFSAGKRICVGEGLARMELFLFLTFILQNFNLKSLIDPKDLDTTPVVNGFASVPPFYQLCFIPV
Chain of Cyclin-dependent kinase 5/CDK5 activator 1 (Homo sapiens) (Q00535 whole entry): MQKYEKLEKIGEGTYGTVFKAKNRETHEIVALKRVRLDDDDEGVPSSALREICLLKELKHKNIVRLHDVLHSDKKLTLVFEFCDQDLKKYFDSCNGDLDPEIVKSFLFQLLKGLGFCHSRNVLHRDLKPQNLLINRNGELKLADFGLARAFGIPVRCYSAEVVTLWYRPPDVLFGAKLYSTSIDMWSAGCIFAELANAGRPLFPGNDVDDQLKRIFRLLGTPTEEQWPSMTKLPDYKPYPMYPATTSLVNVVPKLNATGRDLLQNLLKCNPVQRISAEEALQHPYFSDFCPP
Chain of Cyclin-dependent kinase 5/CDK5 activator 1 (Homo sapiens) (Q15078 99-307 partner limits assumed): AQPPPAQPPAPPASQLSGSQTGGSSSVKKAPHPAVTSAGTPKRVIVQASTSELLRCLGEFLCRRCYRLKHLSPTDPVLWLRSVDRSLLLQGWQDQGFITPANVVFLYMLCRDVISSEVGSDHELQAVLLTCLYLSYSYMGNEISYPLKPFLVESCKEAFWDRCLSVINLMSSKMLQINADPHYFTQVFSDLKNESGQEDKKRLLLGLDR
Chain of Mitogen-activated protein kinase 1 (Homo sapiens) (P28482 whole entry, looked up): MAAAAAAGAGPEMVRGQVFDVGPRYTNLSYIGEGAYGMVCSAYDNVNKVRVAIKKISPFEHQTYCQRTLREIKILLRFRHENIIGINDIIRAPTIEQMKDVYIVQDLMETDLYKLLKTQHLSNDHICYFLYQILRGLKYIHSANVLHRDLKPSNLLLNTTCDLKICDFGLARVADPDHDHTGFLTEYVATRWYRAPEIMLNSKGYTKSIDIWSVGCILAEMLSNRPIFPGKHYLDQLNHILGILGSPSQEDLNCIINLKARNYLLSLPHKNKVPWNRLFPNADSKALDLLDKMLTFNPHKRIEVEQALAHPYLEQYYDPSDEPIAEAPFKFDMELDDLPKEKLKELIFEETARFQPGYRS
Chain of Dual specificity mitogen-activated protein kinase kinase 1 (Homo sapiens) (Q02750 whole entry, the tested form may be a part): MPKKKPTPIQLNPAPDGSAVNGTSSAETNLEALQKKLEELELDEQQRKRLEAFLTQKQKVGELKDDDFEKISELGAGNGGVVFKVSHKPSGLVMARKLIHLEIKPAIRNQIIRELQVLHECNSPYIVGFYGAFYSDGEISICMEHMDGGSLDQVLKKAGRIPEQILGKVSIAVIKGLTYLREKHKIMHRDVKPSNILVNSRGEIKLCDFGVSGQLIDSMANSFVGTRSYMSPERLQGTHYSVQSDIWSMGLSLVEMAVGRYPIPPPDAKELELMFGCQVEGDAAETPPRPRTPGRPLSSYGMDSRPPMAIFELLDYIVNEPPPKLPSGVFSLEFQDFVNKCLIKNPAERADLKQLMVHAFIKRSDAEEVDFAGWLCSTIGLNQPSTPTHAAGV

## CN(CCc1c[nH]c2ccccc12)C(=O)c1ccc(-c2ccccc2)cc1
[1]
  pIC50: 5.59
NCI-H1299 [2]
  Activity: 22%
NCI-H1299 [3]
  Activity: 71%
[4]
  inhibition: inactive
NCI-H460
  Activity: Dose-dependent effect
[5]
  inhibition: inactive
NCI-H358 [6]
  Activity: 10%
[7]
  Activity: 34%
[8]
  inhibition in vivo at 100 mg/kg: 80%
Homo sapiens
  Ratio IC50: 84
Tubulin (Homo sapiens) [9]
  inhibition: Dose-dependent effect
CYP2D6
  inhibition at 10 µM: 14%
[10]
  Activity: 2%
Mus musculus
  Activity: <= 10%
A549 [11]
  inhibition: Active
[12]
  inhibition at 3 µM: 50%
[13]
  Activity: 44%
[14]
  Activity: 9%
[15]
  inhibition: inactive
[16]
  solubility: 5 µg/mL (≈ 14.1 µM)
LS174T
  inhibition: Active
[17]
  solubility: 80 µg/mL (≈ 226 µM)
NCI-H1299 [18]
  Activity: Dose-dependent effect
CYP2C19
  inhibition at 10 µM: 19%
NCI-H1299 [19]
  pIC50: 5.60
NCI-H358 [20]
  Activity: 74%
[21]
  AUC(0-inf): 189 ng·h/mL
NCI-H358 [22]
  pIC50: 5.66
Tubulin (Homo sapiens) [23]
  inhibition: Dose-dependent effect
NCI-H358 [24]
  Activity: 10%
A549 [25]
  Activity: tde

— ChEMBL document CHEMBL3351368, “Biphenyl-4-carboxylic acid [2-(1H-indol-3-yl)-ethyl]-methylamide (CA224), a nonplanar analogue of fascaplysin, inhibits Cdk4 and tubulin polymerization: evaluation of in vitro and in vivo anticancer activity” (J Med Chem, 2014)
